From ChEMBL document CHEMBL1146260, “Synthesis and antifungal activity of 1H-indole-4,7-diones” (2007)
Values after ≈ are worked out from the molar mass of the structure shown.

How the values were obtained:
Format in all cases: functional
Aspergillus niger = assay: Antifungal activity against Aspergillus niger KCTC 1231 after 2 days by 2-fold broth dilution method; settings: KCTC 1231, 48 h
In short: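 Two-fold broth dilution MIC in modified Sabouraud dextrose broth, inoculum about 1 · 10⁵ cells/mL, final agent range […]; incubated at 37 °C, MIC read after 2 days; 5-fluorocytosine as standard agent.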

Candida albicans = assay: Antifungal activity against Candida albicans Berkout KCCM 50235 after 1 day by 2-fold broth dilution method; settings: KCCM 50235, 24 h
In short: (§1)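 MIC by 2-fold broth dilution in modified Sabouraud dextrose broth; inoculum about 1 · 10⁵ cells/mL; final drug concentrations […]; 37 °C, read after 1 day; 5-fluorocytosine run as standard agent.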

Cryptococcus neoformans = assay: Antifungal activity against Cryptococcus neoformans KCCM 50564 after 1 day by 2-fold broth dilution method; settings: KCCM 50564, 24 h; in short: as §1
Pichia kudriavzevii = assay: Antifungal activity against Candida krusei Berkout KCCM 11655 after 1 day by 2-fold broth dilution method; settings: KCCM 11655, 24 h; in short: as §1
Candida tropicalis = assay: Antifungal activity against Candida tropicalis Berkout KCCM 50662 after 1 day by 2-fold broth dilution method; settings: KCCM 50662, 24 h; in short: as §1

SMILES | MIC (Aspergillus niger) [µg/mL] | MIC (Candida albicans) [µg/mL] | MIC (Cryptococcus neoformans) [µg/mL] | MIC (Pichia kudriavzevii) [µg/mL] | MIC (Candida tropicalis) [µg/mL]
COC(=O)c1cn(C)c2c1C(=O)C(C)=C(C)C2=O | > 100 | > 100 | 1.6 (≈ 6.47 µM) | 3.2 (≈ 12.9 µM) | > 100
CCOC(=O)C(C#N)C1=C(Cl)C(=O)C(C)=C(C)C1=O (stereo not given) | > 100 | > 100 | 25 (≈ 88.7 µM) | 100 (≈ 355 µM) | > 100
CCOC(=O)c1cn(C)c2c1C(=O)C(C)=C(C)C2=O | > 100 | > 100 | 100 (≈ 383 µM) | 50 (≈ 191 µM) | 25 (≈ 95.7 µM)
COC(=O)c1cn(-c2ccc(Cl)cc2)c2c1C(=O)C(C)=C(C)C2=O | 25 (≈ 72.7 µM) | 12.5 (≈ 36.4 µM) | 12.5 (≈ 36.4 µM) | 0.8 (≈ 2.33 µM) | 12.5 (≈ 36.4 µM)
COC(=O)c1cn(-c2ccc(C(C)C)cc2)c2c1C(=O)C(C)=C(C)C2=O | 3.2 (≈ 9.11 µM) | 12.5 (≈ 35.6 µM) | 100 (≈ 285 µM) | 100 (≈ 285 µM) | 12.5 (≈ 35.6 µM)
Nc1nc(=O)[nH]cc1F [FLUCYTOSINE] | 50 (≈ 387 µM) | 6.3 (≈ 48.8 µM) | 12.5 (≈ 96.8 µM) | 6.3 (≈ 48.8 µM) | 12.5 (≈ 96.8 µM)
COC(=O)c1cn(-c2ccc(Br)cc2)c2c1C(=O)C(C)=C(C)C2=O | 3.2 (≈ 8.24 µM) | 50 (≈ 129 µM) | 50 (≈ 129 µM) | 50 (≈ 129 µM) | 6.3 (≈ 16.2 µM)
COC(=O)c1cn(-c2ccc(C)c(C)c2)c2c1C(=O)C(C)=C(C)C2=O | 6.3 (≈ 18.7 µM) | 12.5 (≈ 37.1 µM) | 1.6 (≈ 4.74 µM) | 0.8 (≈ 2.37 µM) | > 100
COC(=O)c1cn(-c2ccc(C)cc2)c2c1C(=O)C(C)=C(C)C2=O | > 100 | > 100 | 0.8 (≈ 2.47 µM) | 3.2 (≈ 9.9 µM) | > 100
COC(=O)c1cn(-c2ccc(OC(F)(F)F)cc2)c2c1C(=O)C(C)=C(C)C2=O | 3.2 (≈ 8.14 µM) | > 100 | 1.6 (≈ 4.07 µM) | 6.3 (≈ 16 µM) | > 100
COC(=O)C(C#N)C1=C(Cl)C(=O)C(C)=C(C)C1=O (stereo not given) | > 100 | > 100 | 6.3 (≈ 23.5 µM) | 100 (≈ 374 µM) | > 100
CCc1ccc(-n2cc(C(=O)OC)c3c2C(=O)C(C)=C(C)C3=O)cc1 | 3.2 (≈ 9.48 µM) | 25 (≈ 74.1 µM) | 50 (≈ 148 µM) | 50 (≈ 148 µM) | 50 (≈ 148 µM)
COC(=O)c1cn(-c2ccc(OC)cc2)c2c1C(=O)C(C)=C(C)C2=O | > 100 | > 100 | 100 (≈ 295 µM) | 3.2 (≈ 9.43 µM) | 50 (≈ 147 µM)

Next, values leading:

MIC (Aspergillus niger) [µg/mL] | MIC (Candida albicans) [µg/mL] | MIC (Cryptococcus neoformans) [µg/mL] | MIC (Pichia kudriavzevii) [µg/mL] | MIC (Candida tropicalis) [µg/mL] | SMILES
> 100 | 50 (≈ 126 µM) | 25 (≈ 63.2 µM) | > 100 | 50 (≈ 126 µM) | O=C1C(Sc2ccc(O)cc2)=C(Sc2ccc(O)cc2)C(=O)c2[nH]ccc21
100 (≈ 250 µM) | > 100 | 6.3 (≈ 15.8 µM) | 3.2 (≈ 8.01 µM) | 25 (≈ 62.6 µM) | O=C1C(Sc2ccc(F)cc2)=C(Sc2ccc(F)cc2)C(=O)c2[nH]ccc21
12.5 (≈ 38.2 µM) | > 100 | 3.2 (≈ 9.78 µM) | 3.2 (≈ 9.78 µM) | > 100 | COC(=O)c1cn(-c2ccc(F)cc2)c2c1C(=O)C(C)=C(C)C2=O
100 (≈ 238 µM) | > 100 | 50 (≈ 119 µM) | > 100 | > 100 | Cc1ccc(SC2=C(Sc3ccc(C)c(C)c3)C(=O)c3[nH]ccc3C2=O)cc1C
50 (≈ 138 µM) | > 100 | 12.5 (≈ 34.4 µM) | > 100 | > 100 | O=C1C(Sc2ccccc2)=C(Sc2ccccc2)C(=O)c2[nH]ccc21
> 100 | > 100 | 3.2 (≈ 7.4 µM) | 25 (≈ 57.8 µM) | 12.5 (≈ 28.9 µM) | O=C1C(Sc2ccc(Cl)cc2)=C(Sc2ccc(Cl)cc2)C(=O)c2[nH]ccc21
50 (≈ 128 µM) | > 100 | 3.2 (≈ 8.17 µM) | > 100 | 12.5 (≈ 31.9 µM) | Cc1cccc(SC2=C(Sc3cccc(C)c3)C(=O)c3[nH]ccc3C2=O)c1
25 (≈ 80.8 µM) | 3.2 (≈ 10.3 µM) | 6.3 (≈ 20.4 µM) | 1.6 (≈ 5.17 µM) | 12.5 (≈ 40.4 µM) | COC(=O)c1cn(-c2ccccc2)c2c1C(=O)C(C)=C(C)C2=O
12.5 (≈ 24 µM) | > 100 | 3.2 (≈ 6.14 µM) | > 100 | > 100 | O=C1C(Sc2ccc(Br)cc2)=C(Sc2ccc(Br)cc2)C(=O)c2[nH]ccc21
25 (≈ 57.8 µM) | 6.3 (≈ 14.6 µM) | 3.2 (≈ 7.4 µM) | 25 (≈ 57.8 µM) | 1.6 (≈ 3.7 µM) | O=C1C(Sc2cccc(Cl)c2)=C(Sc2cccc(Cl)c2)C(=O)c2[nH]ccc21
100 (≈ 230 µM) | 25 (≈ 57.4 µM) | 50 (≈ 115 µM) | 50 (≈ 115 µM) | 12.5 (≈ 28.7 µM) | COC(=O)c1cn(-c2ccc(I)cc2)c2c1C(=O)C(C)=C(C)C2=O
> 100 | > 100 | 50 (≈ 115 µM) | 12.5 (≈ 28.7 µM) | > 100 | O=C1C(Sc2ccc(F)c(F)c2)=C(Sc2ccc(F)c(F)c2)C(=O)c2[nH]ccc21
